Assay: Toxicity liver stage against HepG2, at 10uM
Type: cell-based
Set-up: test concentration 10 uM, cell line HepG2-A16-CD81EGFP
Conditions: human, HepG2-A16-CD81EGFP cells; read-out: INHIBITION
How it was run: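 Uninfected HepG2-A16-CD81EGFP cells, 3 × 10^3 per well, 1536-well, plated on prespotted compound at 10 μM final, parasite-free screening media added to match infected plates; puromycin 10 μM positive, DMSO 0.5% negative; run in parallel with 48 h PbLuc assay at 37 °C, 5% CO2; viability by CellTiter-Glo luminescence, normalized to controls.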

`CCC(CC)C(=O)c1c[nH]c(C(=O)N2CCN(c3ccccc3)CC2)c1` gave a cytotoxicity at 10 µM of 14.7%.
`CN1CCOC[C@H]1c1nc(-c2cccnc2)c[nH]1` gave a cytotoxicity at 10 µM of -0.405%.
With `CC(C)C(=O)N1CCOC[C@H](Oc2ccc(C(F)(F)F)cc2)C1` the cytotoxicity at 10 µM was 4.53%.
For `CC[C@@H](C)[C@H](NC(=O)CCn1cc(C(C)=O)c2ccccc21)C(=O)O`, the cytotoxicity at 10 µM was -5.27%.
With `O=c1nc(SCc2ccc(Cl)cc2)c2c(n1CCO)CCC2` the cytotoxicity at 10 µM was 12.3%.
With `NC(=O)c1nnn(-c2ccc(Cl)cc2)n1` the cytotoxicity at 10 µM was 8.99%.
Compound `CN(C)CC1CSCCCN1S(=O)(=O)Cc1cccc(F)c1` (stereo not drawn) has a cytotoxicity at 10 µM of -3.63%.
Work on `CCC(=O)N1CCC2(CC1)CC(CC(N)=O)c1ccc(F)cc12` (stereo not drawn) yielded a cytotoxicity at 10 µM of 11.8%.
For `O=C(C1CCCC1)N1CCO[C@H]2[C@H](OCC3CCOCC3)CC[C@@H]21`, the cytotoxicity at 10 µM was 5.05%.
Compound `Cn1c(N)c2c(=O)n(C)c(-c3ccc(Cl)cc3)cc2c(C#N)c1=O` has a cytotoxicity at 10 µM of -8.91%.
`O=S(=O)(c1ccccc1)N1CCN(CCn2ccnc2)CC1` showed a cytotoxicity at 10 µM of -21.6%.
`Cc1nn(C)c2cnn(Cc3ccc(C(=O)NC4CC4)cc3)c12` gave a cytotoxicity at 10 µM of 6.42%.
`Cc1noc(C)c1CCC(=O)N[C@@H]1CCC[C@@H](Oc2cccnc2)[C@@H]1O` showed a cytotoxicity at 10 µM of -0.903%.
With `CC(=O)c1cc(C(=O)N2Cc3ccccc3OC3(CCOCC3)C2)cs1` the cytotoxicity at 10 µM was -20%.
With `NCC(=O)N1CCC2(CC1)CN(C(=O)Cc1ccc(Cl)cc1)CCO2` the cytotoxicity at 10 µM was 5.56%.
Work on `N#Cc1cc2cc(Cl)cnc2nc1O` yielded a cytotoxicity at 10 µM of 4.29%.
`CCOc1ccc(N(CCC#N)C(=O)c2ccc(SC)nc2)cc1` showed a cytotoxicity at 10 µM of 5.93%.
Compound `O=C(Nc1cnn(Cc2ccccc2)c1)N1CCN(CCO)CC1` has a cytotoxicity at 10 µM of 2.11%.
`CC(C)(Oc1ccc2c(c1)CCCC2=O)C(=O)NCc1ccco1` showed a cytotoxicity at 10 µM of -2.74%.
`Cc1nc(C)n(CC2CCCCN2c2ccnc(-c3ccccc3)n2)n1` (stereo not drawn) gave a cytotoxicity at 10 µM of -1.17%.
With `CC(C)(C)n1c(NC(=O)CNC(=O)NC2CC2)nc2ccccc21` the cytotoxicity at 10 µM was 4.23%.
Compound `CC(NS(=O)(=O)CCCC#N)c1cccc(-n2cccn2)c1` (stereo not drawn) has a cytotoxicity at 10 µM of 1.42%.
Compound `Cc1n[nH]c(-c2ccc(NC(=O)C(C)N3CCN(C)CC3)cc2)n1` (stereo not drawn) has a cytotoxicity at 10 µM of 6.03%.
`CC(C)c1ccc(OCCC(=O)N(C)C)cc1` gave a cytotoxicity at 10 µM of 3.81%.
In the case of `CC(C)n1cnnc1CNC(=O)CCCOc1ccccc1F`, the cytotoxicity at 10 µM is reported as -4.56%.
`COCCC(=O)N(C)Cc1nc(C(F)(F)F)cs1` gave a cytotoxicity at 10 µM of 23.3%.
Work on `Cn1cc(S(=O)(=O)Nc2ccc(Cl)cn2)cc1C(N)=O` yielded a cytotoxicity at 10 µM of -1.7%.
`O=C1CC2(CCSC2)C(=O)N1Cc1ncc(-c2cccc(F)c2)o1` (stereo not drawn) showed a cytotoxicity at 10 µM of 10.3%.
For `Cn1cc(C(=O)N2CCCC2c2ccc3c(c2)OCCO3)ccc1=O` (stereo not drawn), the cytotoxicity at 10 µM was 3.92%.
Work on `COCC(C)NC(=O)c1cncc(Br)c1` (stereo not drawn) yielded a cytotoxicity at 10 µM of 3.73%.
For `Cc1noc(NCc2cc(F)ccc2F)n1`, the cytotoxicity at 10 µM was -4.86%.
For `Cc1noc(-c2cccnc2N2CCN(c3cnn(C)c3)CC2)n1`, the cytotoxicity at 10 µM was 1.12%.
In the case of `Cn1cc(C2(C)CN(Cc3ccc(O)c(Cl)c3)CCO2)cn1` (stereo not drawn), the cytotoxicity at 10 µM is reported as -4.12%.
Work on `O=C(NCC1CC(=O)N(CCc2ccccc2)C1)c1ccc[nH]1` (stereo not drawn) yielded a cytotoxicity at 10 µM of -0.553%.
Work on `Cc1ccc(C(=O)NC2CCCCNC2=O)c(=O)[nH]1` (stereo not drawn) yielded a cytotoxicity at 10 µM of -5.49%.
For `CCc1nnc2n1CCN(C(=O)CCc1ccc(C)c(Cl)c1)C2`, the cytotoxicity at 10 µM was -4.01%.
Work on `O=C(CN1CCN(CCO)CC1)NCCc1c(F)cccc1F` yielded a cytotoxicity at 10 µM of -9.83%.
With `CC(C)CCN1CCN(Cc2nc(C(C)C)no2)CC1` the cytotoxicity at 10 µM was -6.71%.
With `CC(=O)N1CCC(C(=O)Nc2nc(C3CC3)cs2)CC1` the cytotoxicity at 10 µM was -3.28%.
For `CC1CN(c2cc(CNCc3cccc4c3OCCO4)ccn2)CCO1` (stereo not drawn), the cytotoxicity at 10 µM was 3.96%.
Work on `CN(Cc1ncnn1C)C(=O)c1ccccc1NCc1ccccc1` yielded a cytotoxicity at 10 µM of 15.3%.
Compound `CCCc1cc(N2CCCCC2Cn2cc(C)cn2)n2ncnc2n1` (stereo not drawn) has a cytotoxicity at 10 µM of -0.554%.
With `CNC(=O)C1CCN(Cc2cc3c(cc2O)CCC3)CC1` the cytotoxicity at 10 µM was 4.83%.
Work on `Cc1nc(C2(NCc3ccc(C#N)cc3F)CCCCC2)no1` yielded a cytotoxicity at 10 µM of -11.2%.
`Cc1ccc2c(c1)N(C(=O)C1CCCOC1)CCC2` (stereo not drawn) gave a cytotoxicity at 10 µM of 5%.
Work on `COC(=O)NC1(C(=O)NCc2ccc(-c3ccn[nH]3)cc2)CCCC1` yielded a cytotoxicity at 10 µM of -7.65%.
`CC(C)CC(NS(C)(=O)=O)C(=O)N(C)Cc1nnc2n1CCC2` (stereo not drawn) gave a cytotoxicity at 10 µM of -4.22%.
Compound `CN1CCN(C(=O)CCCc2ccccn2)c2ccc(F)cc21` has a cytotoxicity at 10 µM of 1.66%.
With `CCCc1cc(NC(=O)c2ccc(Cl)c(N3CCNC3=O)c2)n[nH]1` the cytotoxicity at 10 µM was -4.55%.
For `COCCN1CCN(CCCc2nnnn2-c2ccccc2)CC1`, the cytotoxicity at 10 µM was 5.04%.
`CC(C)C(NC(=O)c1ccc(Cl)cc1Cl)C(=O)Nc1cnn(C)c1` (stereo not drawn) gave a cytotoxicity at 10 µM of -2.65%.
Work on `Cc1ccc(O)c(C(=O)N2CCC(CN3CCCCCC3)CC2)c1` yielded a cytotoxicity at 10 µM of 5.52%.
`O=C(C(CNCc1ccncc1)c1ccccc1)N1CCOCC1` (stereo not drawn) gave a cytotoxicity at 10 µM of -19%.
Work on `CCN(C(=O)CCCOc1ccccc1F)c1ccncc1` yielded a cytotoxicity at 10 µM of -5.69%.
Work on `Cn1ccnc1CN(CCCO)C1CCCc2ccccc21` (stereo not drawn) yielded a cytotoxicity at 10 µM of -6.91%.
`CC(C)(C)NC(=O)CN1CCN(C(=O)Nc2ccc(F)cc2F)CC1` gave a cytotoxicity at 10 µM of -23.2%.
`COCC1COCCC12CCN(S(=O)(=O)c1ccccc1)CC2` (stereo not drawn) gave a cytotoxicity at 10 µM of 0.242%.
With `CC(=O)NCc1cc2n(n1)CCN(Cc1cccc(Cl)c1Cl)C2` the cytotoxicity at 10 µM was -12.8%.
For `CC(=O)NCc1nc(CCOc2ccc(Cl)cc2)no1`, the cytotoxicity at 10 µM was -145%.
With `COCC(O)CNC(=O)c1coc(COc2cccc(F)c2)n1` (stereo not drawn) the cytotoxicity at 10 µM was -139%.
In the case of `COc1cc2[nH]c(=O)c(CN3CCC[C@H]3CO)cc2c(OC)c1OC`, the cytotoxicity at 10 µM is reported as -10.7%.
Compound `COCc1ccc(C(=O)N2CC[C@@](O)(COC)C(C)(C)C2)o1` has a cytotoxicity at 10 µM of -2.69%.
Work on `CN(C)c1nc2c(c(N3CCCC4(CC3)CNC(=O)O4)n1)CCCC2` (stereo not drawn) yielded a cytotoxicity at 10 µM of -1.07%.
With `COCc1cc(N(C)CCC(O)c2ccccc2)n2nccc2n1` (stereo not drawn) the cytotoxicity at 10 µM was -2.49%.
Compound `COc1ccc(OCCCN(C)C(=O)C2CCCN2C(N)=O)cc1` (stereo not drawn) has a cytotoxicity at 10 µM of 1.7%.
With `NCC1Cc2cc(F)cc(-c3cnccn3)c2O1` (stereo not drawn) the cytotoxicity at 10 µM was -9.78%.
`CCc1ccccc1OCCN1CC[C@@]2(O)CCNC[C@H]2C1` showed a cytotoxicity at 10 µM of -160%.
Work on `O=C(NCc1ccco1)c1ccc(N2CCOCC2)cc1` yielded a cytotoxicity at 10 µM of 4.31%.
Compound `CCOC(=O)N1CCN(CC(=O)Nc2nnc(C)s2)CC1` has a cytotoxicity at 10 µM of 1.31%.
Compound `Cc1n[nH]c(C)c1CNC(=O)CSCc1ccccc1Cl` has a cytotoxicity at 10 µM of -4.02%.
For `CN(Cc1cnn(C)c1)C(=O)NCc1ccc2c(c1)OCCO2`, the cytotoxicity at 10 µM was -8.01%.
`Nc1nc(CN2CCCC2Cn2cncn2)nc2ccccc12` (stereo not drawn) showed a cytotoxicity at 10 µM of -11.7%.
Work on `Cc1cc(CN2CCOC(Cn3nc(C)cc3C)C2)on1` (stereo not drawn) yielded a cytotoxicity at 10 µM of -5.81%.
`COc1ccc(OC)c(C(O)CNC(=O)Nc2ccc(F)cc2F)c1` (stereo not drawn) showed a cytotoxicity at 10 µM of -2.74%.
Work on `CCc1ccc(C(=O)N2CCCC(CNS(C)(=O)=O)C2)o1` (stereo not drawn) yielded a cytotoxicity at 10 µM of -19.7%.
Work on `COCCN1CCC(NCc2cccnc2)C1` (stereo not drawn) yielded a cytotoxicity at 10 µM of -10.4%.
Compound `Cc1nc(C)n(CC2CN(c3nnc(C)c(C)c3C#N)CCO2)n1` (stereo not drawn) has a cytotoxicity at 10 µM of -0.00964%.
`Cc1nn(C)c(N2CCOCC2)c1CNC1CCOc2ccccc21` (stereo not drawn) showed a cytotoxicity at 10 µM of -7.44%.
In the case of `COc1ccc(CCN2CCc3c(nc(C4CC4)n3C)C2)cc1`, the cytotoxicity at 10 µM is reported as -0.729%.
For `O=C(c1ccccc1F)N1CC2(CCNCC2)c2cc(Cl)ccc21`, the cytotoxicity at 10 µM was -3.31%.
In the case of `COCCN1C[C@H]2CC[C@@]3(N=C(C)N(CC4CC4)C3=O)[C@H]2C1`, the cytotoxicity at 10 µM is reported as -7.5%.
Work on `CCCN1C(=O)[C@@H]2CC[C@H]1CN(S(=O)(=O)c1cccc(Cl)c1)C2` yielded a cytotoxicity at 10 µM of -2.78%.
Compound `CC(C)=CCN1C(=O)[C@@H]2CC[C@H]1CN(Cc1cccnc1N)C2` has a cytotoxicity at 10 µM of 12.3%.

— ChEMBL document CHEMBL4513216, “Probing the Open Global Health Chemical Diversity Library for Multistage-Active Starting Points for Next-Generation Antimalarials” (ACS Infect Dis, 2020)
